# The RNAGym collection of RNA variant scans (doi:10.1002/anie.201605470)
# B1: Osa-1-4 twister ribozyme (parent)
# chain: CCGCCUAACACUGCCAAUGCCGGUCCCAAGCCCGGAUAAAAGUGGAGGGGGCGG
# Variants of: B1
# Assay: self-cleavage, relative activity (ratio to wild type); higher = more cleavage; co-transcriptional
# How it was run: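 A DNA template for a 54-nucleotide Oryza sativa twister ribozyme was synthesised with 97 % wild-type base and 1 % of each other base at the 48 positions downstream of the cleavage site. It was transcribed in vitro for 2 h at 37 °C, allowing co-transcriptional self-cleavage, then reverse-transcribed with a template-switching oligonucleotide, PCR-amplified and deep-sequenced. Cleavage status was scored from reads with or without upstream sequence. Relative activity is fraction cleaved normalised to wild type.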
row,Variant,self-cleavage
1,CCGCCUAACACUGCCAAUGCCUGUCCCAAGCCCGCAUAAAAGUGGAGGGGGCGG [G22U G35C],0.11
2,CCGCCUAACACUGCCAAUGCCUGUCCCAAGCCCGAAUAAAAGUGGAGGGGGCGG [G22U G35A],0.36
3,CCGCCUAACACUGCCAAUGCCUGUCCCAAGCCCGUAUAAAAGUGGAGGGGGCGG [G22U G35U],0.41
4,CCGCCUAACACUGCCAAUGCCCGUCCCAAGCCCGGAUAAAAGUGGAGGGGGCAG [G22C G53A],0.06
5,CCGCCUAACACUGCCAAUGCCCGUCCCAAGCCCGGAUAAAAGUGGAGGGGGCCG [G22C G53C],0.03
6,CCGCCUAACACUGCCAAUGCCCGUCCCAAGCCCGGAUAAAAGUGGAGGGGGCUG [G22C G53U],0.04
7,CCGCCUAACACUGCCAAUGCCCGUCCCAAGCCCGGAUAAAAGUGGAGGGGGCGG [G22C],0.19
8,CCGCCUAACACUGCCAAUGCCUGUCCCAAGCCCGGAUAAAAGUGGAGGGGGCGG [G22U],0.93
9,CCGCCUAACACUGCCAAUGCCCGUCCCAAGCCCGGAUAAAAGUUGAGGGGGCGG [G22C G44U],0.07
10,CCGCCUAACACUGCCAAUGCCCGUCCCAAGCCCGGAUAAAAGUAGAGGGGGCGG [G22C G44A],0.07
11,CCGCCUAACACUGCCAAUGCCCGUCCCAAGCCCGGAUAAAAGUCGAGGGGGCGG [G22C G44C],0.06
12,CCGCCUAACACUGCCAAGGCCCGUCCCAAGCCCGGAUAAAAGUGGAGGGGGCGG [G22C U18G],0.17
13,CCGCCUAACACUGCCAACGCCCGUCCCAAGCCCGGAUAAAAGUGGAGGGGGCGG [G22C U18C],0.1
14,CCGCCUAACACUGCCAAAGCCCGUCCCAAGCCCGGAUAAAAGUGGAGGGGGCGG [G22C U18A],0.14
15,CCGCCUAACACUGCCAAUGCCCGUCCCAAGCCCGCAUAAAAGUGGAGGGGGCGG [G22C G35C],0.03
16,CCGCCUAACACUGCCAAUGCCCGUCCCAAGCCCGUAUAAAAGUGGAGGGGGCGG [G22C G35U],0.04
17,CCGCCUAACACUGCCAAUGCCCGUCCCAAGCCCGAAUAAAAGUGGAGGGGGCGG [G22C G35A],0.03
18,CCGCCUAACACUGCCAAUGCCUGUCCCAACCCCGGAUAAAAGUGGAGGGGGCGG [G22U G30C],0.04
19,CCGCCUAACACUGCCAAUGCCUGUCCCAAUCCCGGAUAAAAGUGGAGGGGGCGG [G22U G30U],0.03
20,CCGCCUAACACUGCCAAUGCCUGUCCCAAACCCGGAUAAAAGUGGAGGGGGCGG [G22U G30A],0.03
21,CCGCCUAACACUGCCAAUGCCUAUCCCAAGCCCGGAUAAAAGUGGAGGGGGCGG [G22U G23A],0.08
22,CCGCCUAACACUGCCAAUGCCUUUCCCAAGCCCGGAUAAAAGUGGAGGGGGCGG [G22U G23U],0.07
23,CCGCCUAACACUGCCAAUGCCUCUCCCAAGCCCGGAUAAAAGUGGAGGGGGCGG [G22U G23C],0.04
24,CCGCCUAACACUGCCAAUGCCAGUCCCAAGCCCGGACAAAAGUGGAGGGGGCGG [G22A U37C],1.01

row,Variant,self-cleavage
1,CCGCCUAACACUGCCAAUGCCAGUCCCAAGCCCGGAAAAAAGUGGAGGGGGCGG [G22A U37A],1.06
2,CCGCCUAACACUGCCAAUGCCAGUCCCAAGCCCGGAGAAAAGUGGAGGGGGCGG [G22A U37G],1
3,CCGCCUAACACUGCCAAUGCCAGUCCCAAGCCCGGAUAAAAGAGGAGGGGGCGG [G22A U43A],0.3
4,CCGCCUAACACUGCCAAUGCCAGUCCCAAGCCCGGAUAAAAGGGGAGGGGGCGG [G22A U43G],0.1
5,CCGCCUAACACUGCCAAUGCCAGUCCCAAGCCCGGAUAAAAGCGGAGGGGGCGG [G22A U43C],0.18
6,CCGCCUAACACUGCCAAUGCCCGUCCCAAACCCGGAUAAAAGUGGAGGGGGCGG [G22C G30A],0.03
7,CCGCCUAACACUGCCAAUGCCCGUCCCAACCCCGGAUAAAAGUGGAGGGGGCGG [G22C G30C],0.02
8,CCGCCUAACACUGCCAAUGCCCGUCCCAAUCCCGGAUAAAAGUGGAGGGGGCGG [G22C G30U],0.02
9,CCGCCUAACACUGCCAAUGCCCGUCCCAAGCCCGGAUAAAAGUGGAGGGAGCGG [G22C G50A],0.34
10,CCGCCUAACACUGCCAAUGCCCGUCCCAAGCCCGGAUAAAAGUGGAGGGUGCGG [G22C G50U],0.11
11,CCGCCUAACACUGCCAAUGCCCGUCCCAAGCCCGGAUAAAAGUGGAGGGCGCGG [G22C G50C],0.05
12,CCGCCUAACACUGCCAAUGCCUGUCCCAAGCCCGGAUAAAAGUGGAGGGCGCGG [G22U G50C],0.3
13,CCGCCUAACACUGCCAAUGCCUGUCCCAAGCCCGGAUAAAAGUGGAGGGAGCGG [G22U G50A],0.91
14,CCGCCUAACACUGCCAAUGCCUGUCCCAAGCCCGGAUAAAAGUGAAGGGGGCGG [G22U G45A],0.11
15,CCGCCUAACACUGCCAAUGCCUGUCCCAAGCCCGGAUAAAAGUGCAGGGGGCGG [G22U G45C],0.04
16,CCGCCUAACACUGCCAAUGCCUGUCCCAAGCCCGGAUAAAAGUGUAGGGGGCGG [G22U G45U],0.06
17,CCGCCUAACACUGCCAAUGCCCGUCCCAAGCCCGGAUAAAAGUGGAGGGGACGG [G22C G51A],0.04
18,CCGCCUAACACUGCCAAUGCCCGUCCCAAGCCCGGAUAAAAGUGGAGGGGUCGG [G22C G51U],0.04
19,CCGCCUAACACUGCCAAUGCCCGUCCCAAGCCCGGAUAAAAGUGGAGGGGCCGG [G22C G51C],0.03
20,CCGCCUAACACUGCCAAUGCCCGUCCCAAGCCCGGAUAAAAGAGGAGGGGGCGG [G22C U43A],0.04
21,CCGCCUAACACUGCCAAUGCCCGUCCCAAGCCCGGAUAAAAGGGGAGGGGGCGG [G22C U43G],0.04
22,CCGCCUAACACUGCCAAUGCCCGUCCCAAGCCCGGAUAAAAGCGGAGGGGGCGG [G22C U43C],0.03
23,CCGCCUAACACUGCCAAUGCCCCUCCCAAGCCCGGAUAAAAGUGGAGGGGGCGG [G22C G23C],0.02
24,CCGCCUAACACUGCCAAUGCCCUUCCCAAGCCCGGAUAAAAGUGGAGGGGGCGG [G22C G23U],0.03
